From ChEMBL document CHEMBL4145662, “Novel Nonsteroidal Progesterone Receptor (PR) Antagonists with a Phenanthridinone Skeleton” (ACS Med Chem Lett, 2018) come the findings set out here.

Activity calls are given as the source filed them. The rule behind the calls is not given here.

Common to all, as to format: cell-based
The species entered for data set [1] is Homo sapiens. Description: Selectivity ratio of IC50 for human GAL4N-fused LXRalpha LBD expressed in HEK293 cells to IC50 for PR in human T47D cells assessed as inhibition of progesterone-induced alkaline phosphatase activity.
The target in the next data set is T1, Progesterone receptor (Homo sapiens, UniProt P06401).
T1 sequence (P06401 whole entry): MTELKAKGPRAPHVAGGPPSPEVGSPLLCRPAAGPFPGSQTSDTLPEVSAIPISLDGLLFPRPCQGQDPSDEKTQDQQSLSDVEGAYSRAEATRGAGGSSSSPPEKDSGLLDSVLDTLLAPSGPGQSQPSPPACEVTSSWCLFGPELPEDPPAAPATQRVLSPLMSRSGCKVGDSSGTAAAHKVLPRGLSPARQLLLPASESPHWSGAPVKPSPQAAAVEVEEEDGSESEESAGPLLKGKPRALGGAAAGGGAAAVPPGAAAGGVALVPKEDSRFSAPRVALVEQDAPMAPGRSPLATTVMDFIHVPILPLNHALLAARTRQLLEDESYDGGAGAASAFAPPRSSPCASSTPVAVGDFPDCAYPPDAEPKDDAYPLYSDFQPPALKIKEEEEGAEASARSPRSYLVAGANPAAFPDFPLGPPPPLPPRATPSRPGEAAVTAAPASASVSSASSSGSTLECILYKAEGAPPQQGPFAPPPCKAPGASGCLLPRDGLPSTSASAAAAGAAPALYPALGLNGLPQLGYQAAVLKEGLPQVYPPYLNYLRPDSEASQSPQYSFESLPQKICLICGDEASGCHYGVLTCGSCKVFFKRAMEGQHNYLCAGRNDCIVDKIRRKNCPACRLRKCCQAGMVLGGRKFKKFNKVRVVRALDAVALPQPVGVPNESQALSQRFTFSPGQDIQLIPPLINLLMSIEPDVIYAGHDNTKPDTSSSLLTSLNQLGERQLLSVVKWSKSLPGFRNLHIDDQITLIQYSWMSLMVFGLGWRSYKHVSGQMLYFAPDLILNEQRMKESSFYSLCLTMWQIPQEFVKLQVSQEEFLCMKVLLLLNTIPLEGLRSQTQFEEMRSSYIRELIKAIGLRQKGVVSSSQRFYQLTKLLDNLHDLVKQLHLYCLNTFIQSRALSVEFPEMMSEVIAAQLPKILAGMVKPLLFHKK
Description: Agonist activity at PR in human T47D cells at 10 uM.

For data set [2], the target named is T2, Oxysterols receptor LXR-alpha (Homo sapiens, UniProt Q13133).
T2 sequence (Q13133 whole entry): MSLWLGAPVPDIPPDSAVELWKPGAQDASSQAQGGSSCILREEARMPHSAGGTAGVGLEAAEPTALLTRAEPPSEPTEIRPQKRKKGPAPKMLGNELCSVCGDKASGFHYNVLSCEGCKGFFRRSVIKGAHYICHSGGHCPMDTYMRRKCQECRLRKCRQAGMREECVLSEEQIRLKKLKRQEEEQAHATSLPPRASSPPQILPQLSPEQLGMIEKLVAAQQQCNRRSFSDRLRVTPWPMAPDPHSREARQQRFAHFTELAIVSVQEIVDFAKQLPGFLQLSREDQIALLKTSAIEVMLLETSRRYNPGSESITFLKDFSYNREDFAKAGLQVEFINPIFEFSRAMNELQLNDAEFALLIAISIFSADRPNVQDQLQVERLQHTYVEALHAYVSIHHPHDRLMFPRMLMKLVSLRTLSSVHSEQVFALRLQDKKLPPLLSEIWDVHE
The experiment in a line: Antagonist activity at human GAL4N-fused LXRalpha LBD expressed in HEK293 cells assessed as reduction in T0901317-induced transactivation activity after 24 hrs by luciferase reporter gene assay.

Data set [3] is filed under the species Homo sapiens. The experiment in a line: Selectivity ratio of IC50 for human CMX-GRalpha expressed in HEK293 cells to IC50 for PR in human T47D cells assessed as inhibition of progesterone-induced alkaline phosphatase activity.
The species entered for data set [4] is Homo sapiens. The experiment in a line: Selectivity ratio of IC50 for human RORbeta1 expressed in HEK293 cells to IC50 for PR in human T47D cells assessed as inhibition of progesterone-induced alkaline phosphatase activity.
Data set [5] addresses T3, Nuclear receptor ROR-beta (Homo sapiens, UniProt Q92753).
T3 sequence (Q92753 whole entry): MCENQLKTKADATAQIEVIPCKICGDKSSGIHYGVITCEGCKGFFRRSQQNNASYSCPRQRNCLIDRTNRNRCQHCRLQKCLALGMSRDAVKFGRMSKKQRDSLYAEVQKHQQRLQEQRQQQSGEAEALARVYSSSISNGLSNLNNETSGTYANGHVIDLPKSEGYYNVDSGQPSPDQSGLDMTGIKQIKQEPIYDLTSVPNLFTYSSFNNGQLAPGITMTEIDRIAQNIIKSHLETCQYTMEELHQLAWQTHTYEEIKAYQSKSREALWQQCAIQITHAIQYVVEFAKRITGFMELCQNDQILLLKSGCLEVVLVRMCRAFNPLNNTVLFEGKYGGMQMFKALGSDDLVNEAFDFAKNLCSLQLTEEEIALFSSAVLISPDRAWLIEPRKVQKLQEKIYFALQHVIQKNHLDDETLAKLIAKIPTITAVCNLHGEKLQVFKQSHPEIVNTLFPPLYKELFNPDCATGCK
Description: Antagonist activity at human RORbeta1 expressed in HEK293 cells after 24 hrs by luciferase reporter gene assay. An outline of the steps:
(§1)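 Inverse agonism at RORα, RORβ or RORγ measured by reporter gene assay.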
(Reporter assays use an easily measured gene product as a stand-in for the process of interest.)

The target in data set [6] is T4, Nuclear receptor ROR-gamma (Homo sapiens) (UniProt P51449).
T4 sequence (whole entry): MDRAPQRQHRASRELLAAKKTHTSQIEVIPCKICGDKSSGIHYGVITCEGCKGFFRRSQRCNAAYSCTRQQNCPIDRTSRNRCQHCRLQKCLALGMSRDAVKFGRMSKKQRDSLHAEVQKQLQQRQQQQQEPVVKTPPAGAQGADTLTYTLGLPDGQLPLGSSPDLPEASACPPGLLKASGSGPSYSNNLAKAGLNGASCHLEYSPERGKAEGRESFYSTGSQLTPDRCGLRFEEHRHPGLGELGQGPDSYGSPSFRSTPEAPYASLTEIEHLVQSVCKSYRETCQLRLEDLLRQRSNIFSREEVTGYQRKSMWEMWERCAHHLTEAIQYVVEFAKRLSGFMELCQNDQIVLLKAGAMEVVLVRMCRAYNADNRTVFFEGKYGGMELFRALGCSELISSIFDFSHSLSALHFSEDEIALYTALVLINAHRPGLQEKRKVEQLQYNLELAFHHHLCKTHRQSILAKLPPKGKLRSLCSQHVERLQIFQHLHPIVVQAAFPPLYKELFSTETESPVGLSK
The experiment in a line: Antagonist activity at human RORgamma1 expressed in HEK293 cells at 20 uM after 24 hrs by luciferase reporter gene assay. An outline of the steps:
as §1

For the compound `Cc1cc(C(O)(C(F)(F)F)C(F)(F)F)cc2c1[nH]c(=O)c1ccccc12`, the Ratio IC50 in the data set listed under Homo sapiens [1], in the data set filed under Homo sapiens [3] and in the data set listed under Homo sapiens [4] was over 100 throughout. Further, the Activity entry on Progesterone receptor is recorded as “Not Active”. Besides, the IC50 in data set [2] and in data set [5] was over 20 µM in each case.
With `Cc1cc(C(O)(C(F)(F)F)C(F)(F)F)cc2c1[nH]c(=O)c1cc(F)ccc12`, the Ratio IC50 in the data set filed under Homo sapiens [1], in the data set filed under Homo sapiens [3] and in the data set filed under Homo sapiens [4] was over 300 throughout. At Progesterone receptor, the Activity result was “Not Active”. Further, the IC50 in data set [2] and in data set [5] was over 20 µM in each case. In addition, the result in data set [6] was inactive.
In the case of `Cc1cc(C(O)(C(F)(F)F)C(F)(F)F)cc2c3ccc(F)cc3c(=O)n(C)c12`, the Ratio IC50 in the data set listed under Homo sapiens [1], in the data set listed under Homo sapiens [3] and in the data set filed under Homo sapiens [4] was over 300 throughout. Also, the Activity result at Progesterone receptor is listed as “Not Active”. The 50% inhibitory concentration (IC50) in data set [2] and in data set [5] was over 20 µM in each case. For the same compound, the outcome in data set [6] was inactive.
